Measurements published in paper PMC5384886 (International Journal for Parasitology: Drugs and Drug …, 2017).
Where two headings read alike, the source gives them in different places.

Experiments:
β-hematin formation = test: Inhibition assay of β-hematin formation; type: biochemical; settings: for β-Hematin % Inhibition: at a concentration of 100 μM; for IC50: read-out: β-Hematin IC50
In short: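 NP-40 detergent-mediated β-hematin assay. Compound in DMSO plus NP-40 and water. Hematin was dissolved in DMSO (25 mM stock) and suspended in acetate buffer (pH 4.8; final 0.5 M). Incubated 4 h at 37 °C. Controls: DMSO (negative), chloroquine and amodiaquine (100 μM final). Pyridine-ferrichrome read-out: 5% v/v final pyridine, HEPES pH 7.4, extra acetone, 405 nm. % inhibition at 100 μM; IC50 from concentration series; triplicate, repeated twice.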

[1] = tested on: human embryonic lung fibroblast WI38; test: Cytotoxicity assay on WI38 cells; type: cell-based; settings: for SI CC50/IC50 (Pf3D7): CC50 WI38 / IC50 Pf3D7; for SI CC50/IC50 (PfDd2): CC50 WI38 / IC50 PfDd2
In short: (§1)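 WI38 cells harvested at log phase and seeded at 10 000/well in DMEM or MEM with 10% FBS and 1% penicillin-streptomycin. After 12 h adherence at 37 °C, 5% CO2, 2-fold dilutions (final 50 to 1.57 μM) were added in triplicate for 2 days. MTT read-out: 4 h, DMSO solubilisation, 490 nm. CC50 is the mean of two independent experiments. SI = CC50/IC50 for each Pf strain.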

[2] = Cytotoxicity assay on WI38 cells; type: cell-based, human; settings: human, WI38 cells (human embryonic lung fibroblasts)
In short: as §1

[3] = tested on: Pf3D7 (chloroquine-sensitive) strain; test: In vitro P. falciparum whole cell assay; type: cell-based; settings: Plasmodium falciparum, 72 h, read-out: Pf3D7 IC50
In short: (§2)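 Parasites synchronised to 95% ring stage with 5% sorbitol. Stocks: chloroquine in water, test compounds and dihydroartemisinin in DMSO, diluted in incomplete 1640 medium. Ring-stage cultures (1% parasitaemia, 2% haematocrit) exposed to serial dilutions for 72 h at 37 °C. Growth read by SYBR Green I fluorescence. IC50 from a sigmoidal growth fit.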

[4] = tested on: PfDd2 (chloroquine-resistant) strain; test: In vitro P. falciparum whole cell assay; type: cell-based; settings: Plasmodium falciparum, 72 h, read-out: PfDd2 IC50
In short: as §2

[5] = tested on: juvenile S. japonicum (schistosomula); test: In vitro assay for drug effect on juvenile S. japonicum; type: cell-based, Schistosoma japonicum; settings: 10 μg/mL
In short: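 Cercariae mechanically transformed to schistosomula and kept in RPMI 1640 with 5% FBS, 100 IU/mL penicillin and 100 μg/mL streptomycin at 37 °C, 5% CO2. 50 schistosomula/well exposed to compound at final 10 μg/mL for 72 h, in duplicate, with DMSO negative control. Activity, survival time, mortality and morphology scored microscopically at 12, 24, 48 and 72 h.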

adult S. japonicum = test: In vitro assay for drug effect on adult S. japonicum; type: cell-based, Schistosoma japonicum; settings: 72 h
In short: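 Adult worms taken from infected mice 34–38 days post-infection, perfused with ice-cold heparinised HBSS, rinsed three times. Kept in RPMI 1640 with 10% calf serum, penicillin, streptomycin and amphotericin B. Four worm pairs per well, 2 h preincubation at 37 °C, 5% CO2, then compound at final 10 or 5 μg/mL; DMSO control. Scored at 24, 48, 72 h; death = no sucker/body movement for 2 min.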

Structure (SMILES)	β-Hematin % Inhibition (β-hematin formation) [%]	IC50 (β-hematin formation) [nM]	SI CC50/IC50 (Pf3D7) [1]	SI CC50/IC50 (PfDd2) [1]	CC50 at 2 days [2] [nM]	IC50 [3] [nM]	IC50 [4] [nM]	Juvenile S. japonicum worm-killing [5]	Adult S. japonicum worm-killing (adult S. japonicum; 5 μg/mL)	Adult S. japonicum worm-killing (adult S. japonicum; 10 μg/mL)	IC50 (β-hematin formation; listed as chloroquine) [nM]
CCCCNC[C@@H](O)Cn1c2ccc(Cl)cc2c2cc(Cl)ccc21 [(R)-7, (R)-1-(butylamino)-3-(3,6-dichloro-9H-carbazol-9-yl)propan-2-ol]	75.13	119000 ± 7140	22	45	7690	344 ± 54	172 ± 32	+	+	+	–
CCCCCCCCNCC(O)Cn1c2ccc(Cl)cc2c2cc(Cl)ccc21 (stereo not drawn) [Compound 11, 1-(3,6-Dichloro-9H-carbazol-9-yl)-3-(octylamino)propan-2-ol]	50.59	65400 ± 4900	29	70	3770	132 ± 59	54 ± 6	+	±	+	–
C[C@H]1[C@@H](O)O[C@@H]2O[C@@]3(C)CC[C@H]4[C@H](C)CC[C@@H]1[C@@]24OO3 [Dihydroartemisinin, reference compound]	–	–	–	–	–	–	5 ± 0.2	–	–	–	–
CCN(CC)Cc1cc(Nc2ccnc3cc(Cl)ccc23)ccc1O [Amodiaquine, reference compound]	100	15900 ± 1290	–	–	–	–	–	–	–	–	–
OC(CN1CCOCC1)Cn1c2ccc(Cl)cc2c2cc(Cl)ccc21 (stereo not drawn) [Compound 5, 1-(3,6-Dichloro-9H-carbazol-9-yl)-3-morpholinopropan-2-ol]	0	–	–	–	–	1290 ± 329	–	–	–	–	–
CCCCCCNCC(O)Cn1c2ccc(Cl)cc2c2cc(Cl)ccc21 (stereo not drawn) [Compound 9, 1-(3,6-Dichloro-9H-carbazol-9-yl)-3-(hexylamino)propan-2-ol]	81.85	55000 ± 5870	22	126	5920	274 ± 63	47 ± 10	+	±	+	–
CCN(CC)CCCC(C)Nc1ccnc2cc(Cl)ccc12 (stereo not drawn) [Chloroquine, reference compound]	97.8	61000 ± 5550	–	–	–	15 ± 8	231 ± 24	–	–	–	61000
OC(CN1CCCC1)Cn1c2ccc(Cl)cc2c2cc(Cl)ccc21 (stereo not drawn) [Compound 3, 1-(3,6-Dichloro-9H-carbazol-9-yl)-3-(pyrrolidin-1-yl)propan-2-ol]	10.76	–	–	–	–	2670 ± 870	–	–	–	+	–
OC(CN1CCCCC1)Cn1c2ccc(Cl)cc2c2cc(Cl)ccc21 (stereo not drawn) [Compound 4, 1-(3,6-Dichloro-9H-carbazol-9-yl)-3-(piperidin-1-yl)propan-2-ol]	–	–	–	–	–	–	–	–	–	+	–
O=C(C1CCCCC1)N1CC(=O)N2CCc3ccccc3C2C1 (stereo not drawn) [Praziquantel, reference compound]	–	–	–	–	–	–	–	–	+	+	–
CCCCNC[C@H](O)Cn1c2ccc(Cl)cc2c2cc(Cl)ccc21 [(S)-7, (S)-1-(butylamino)-3-(3,6-dichloro-9H-carbazol-9-yl)propan-2-ol]	80.09	106000 ± 8420	24	83	9340	378 ± 91	112 ± 30	+	+	+	–
CCCCCCCNCC(O)Cn1c2ccc(Cl)cc2c2cc(Cl)ccc21 (stereo not drawn) [Compound 10, 1-(3,6-Dichloro-9H-carbazol-9-yl)-3-(heptylamino)propan-2-ol]	74.74	91600 ± 4670	28	95	5140	179 ± 44	54 ± 10	+	±	+	–
